Assay outcomes (PubChem BioAssay)
Most compounds without a hit are left out; they make up all but 6.8% or so of the library.
ALR H2O2 inh – blocks human ALR sulfhydryl oxidase activity. inhibition, % (concentration not given with the values). 290,000 tested, 3.8% active. purified ALR, DTT oxidation, H2O2 HRP-luminol luminescence. P55789;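 active = mean replicate inhibition above about 79%, with every replicate also reaching it, limit read from the data; inconclusive = only one of the two criteria met; inactive = mean below limit and not every replicate reaching it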
HSF1 inhib – HSF1 inhibition. AID 2098. activity change, negative = inhibition, % at 7.5 µM (by protocol). 300,000 tested, 0.77% active. NIH3T3-HGL HSE-luciferase, MG132-induced, luminescence 8 h; hits give low values;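 active = more than half of replicate wells show activity change below -50%, luminescence cut by over half; inconclusive = some wells, but at most half, below -50%; inactive = no replicate well below -50%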;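 also: luciferase reports HSF-1 transcriptional activity via heat shock element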
AI-2 QS mod – modulates the Vibrio harveyi AI-2 quorum sensing system; AID 2094; Vibrio harveyi JMH597 AI-2 luminescence/OD600 ratio, 9 h; hits give low values; strain lacks LuxN and CqsS sensors; 0 = neutral-control median; 300,000 tested, 0.4% active; activity change, % at 7.5 µM; in the data active = activity change below about -75%, passing the limit was not always enough; inconclusive = no clear call, values can overlap the other calls;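 also: luminescence divided by OD600 gain over 9 h not by final OD600 alone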
HCV core dimer – HCV core protein dimerization inhibition; TR-FRET GST/Flag-core106 dimerization, 1536-well; inhibition, % at 5 µM; 300,000 tested, 0.33% active; AID 1899;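 active = inhibition above the mean of all tested compounds plus 3 SD, set per screening campaign, cut at about 45% in these data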
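System: GST/Flag-tagged HCV core106 proteins. Incubation: compound-protein-antibody incubation 4 h at 22.5 °C. Technique: HTRF with 340 nm excitation, 617/671 nm emission. Medium: KF-containing HEPES buffer, pH 7.45, DTT, CHAPS, BSA. Read-out: inhibition (%) from 671 over 617 nm ratio. Also added: Eu(K)-anti-GST 90 ng/mL plus XL665-anti-Flag 1 µg/mL.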
PHOSPHO1 inh – PHOSPHO1 (human) inhibition | Q8TCT1 | recombinant PHOSPHO1, absorbance phosphatase assay | inhibition, % at 13.3 µM | 290,000 tested, 1.1% active | AID 1565; in the data active = inhibition above about 60%
Target sequence (Q8TCT1 whole entry, looked up): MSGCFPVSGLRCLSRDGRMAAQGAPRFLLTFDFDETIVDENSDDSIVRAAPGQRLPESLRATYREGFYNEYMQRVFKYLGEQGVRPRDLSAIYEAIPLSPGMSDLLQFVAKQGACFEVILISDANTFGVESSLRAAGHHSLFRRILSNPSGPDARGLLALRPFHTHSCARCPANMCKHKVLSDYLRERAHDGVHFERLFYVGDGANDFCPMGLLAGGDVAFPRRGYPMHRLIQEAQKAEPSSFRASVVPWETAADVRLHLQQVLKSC
HSF1 activator – increases HSF-1 driven luciferase reporter signal | NIH3T3-HGL HSF-1 luciferase reporter, MG132, 8 h; 100% = twice DMSO control signal | activation, % at 9 µM | 300,000 tested, 1.7% active | AID 504408;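 active = mean replicate activation of at least 50% with a set share of replicates each reaching 50%; inconclusive = only one of those two conditions met; inactive = mean below 50% and too few replicates reaching it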
A number is an active result; . = inactive; ? = inconclusive; / = not tested or not shown.

SMILES | ALR H2O2 inh | HSF1 inhib | AI-2 QS mod | HCV core dimer | PHOSPHO1 inh | HSF1 activator
COC(=O)C1=C(C)NC(=S)NC1c1ccc(-c2cccc(Cl)c2)o1 (configuration not stated) | . | . | . | . | . | 71.6
C/C(=N\Nc1ccc(Cl)c(C(=O)O)c1)c1cccs1 | . | . | . | . | . | .
CCn1c(C)nc2cc(C(=O)NNC(=S)Nc3ccccc3)ccc21 | . | -67 | . | . | . | .
CCn1c(C)c(C(C)=O)c(N2CCN(c3ccc(F)cc3)CC2)nc1=S | . | . | . | . | 102 | .
COC(CNC(=O)c1ccc(Cn2c(=S)[nH]c3cc4c(cc3c2=O)OCO4)cc1)OC | . | . | . | . | 79.0 | .
CCNc1nc(NCC)n2c(SCC(=O)Nc3ccc(C(F)(F)F)cc3[N+](=O)[O-])nnc2n1 | . | . | . | . | . | 70
CC(=O)NNc1nc(-c2ccc(NC(C)=O)cc2)cs1 | 99 | . | . | . | . | .
Cc1nc(-c2ccc(NC(=O)c3ccc(Br)o3)cc2)cs1 | . | . | . | . | . | 53
O=C(Nc1ncc(Cc2cccc(Cl)c2)s1)C1CCCO1 (configuration not stated) | . | . | . | . | . | .
CCN(CC)S(=O)(=O)c1ccc(NC(=O)CCNC(=O)c2ccccc2)cc1 | . | . | . | / | . | .
O=C(CCC(=O)Nc1ccc(F)cc1)N/N=C/c1ccc(O)cc1 | 99 | . | . | . | . | .
CCN(CC(=O)NCc1cccs1)C(=O)c1cc(Br)ccc1O | . | / | / | / | / | /
C[C@H](NC(=O)c1cc2c(cn1)[nH]c1ccccc12)C(=O)O | 98 | . | . | / | . | .
O=C(CC1CC2CCC1C2)N1CCN(S(=O)(=O)c2ccccc2F)CC1 (configuration not stated) | . | / | / | / | / | /
CC(=O)C1=C(O)C(=O)N(c2ccc(C)cc2)C1c1ccc([N+](=O)[O-])cc1 (configuration not stated) | . | . | . | . | . | .
COc1ccccc1S(=O)(=O)Cc1ccc(C(=O)NC2CC2)o1 | . | . | . | . | . | .
Cc1cc(SCNC(=O)c2ccccc2)ncn1 | 94.3 | . | . | . | . | .
C[C@@H](C(=O)Nc1ccc(SC(F)F)cc1)N1C(=O)C2CCCCC2C1=O (some centres not stated) | 90 | / | / | / | / | /
Cc1cc(C(=O)NNC(=O)COc2ccccc2Cl)n[nH]1 | / | . | . | . | . | .
Cc1cc(C)cc(NC(=S)N=Nc2c(O)n(C)c3ccc(S(=O)(=O)N4CCOCC4)cc23)c1 | . | . | . | . | . | .
C[C@H]1CN([C@@H](C)CO)C(=O)c2cccc(NC(=O)c3nc4ccccc4s3)c2O[C@H]1CN(C)C(=O)Nc1ccc(F)cc1 | . | / | / | / | / | /
COc1ccc(N2CCN(C(=O)CCS(=O)(=O)c3ccc(C)cc3)CC2)cc1 | 88 | . | . | . | / | .
N/C(Cc1cccc2ccccc12)=N\OC(=O)c1ccccc1F | . | . | . | / | . | .
Cc1ccc(CNC(=O)CS(=O)Cc2nc(-c3ccccc3Cl)oc2C)cc1 (configuration not stated) | 95 | . | . | . | . | .
O=C(Cc1c(Cl)cccc1Cl)Nc1ccc(S(=O)(=O)Nc2ncccn2)cc1 | . | . | . | . | . | .
SMILES | ALR H2O2 inh | HSF1 inhib | AI-2 QS mod | HCV core dimer | PHOSPHO1 inh | HSF1 activator
COc1ccc(NC(=O)c2cc3cc(OC)ccc3oc2=N)cc1 | . | -53.0 | . | . | . | .
Cc1onc(-c2ccccc2)c1C(=O)Nc1nnc(C(C)(C)C)s1 | . | . | / | . | . | .
O=C(O)c1ccc(N2C(=O)CSC2=S)cc1 | . | . | . | . | / | .
Cc1ccc(NC(=O)CS(=O)(=O)c2c[nH]c3ccccc23)c(C)c1 | . | . | . | . | . | .
O=C1C2C3C=CC(CO)(O3)C2C(=O)N1c1ccc(-c2ccccc2)cc1 (configuration not stated) | . | . | . | . | . | .
CCOc1ccc2nc(N3CCC(C(=O)NC4CCCCC4)CC3)sc2c1 | / | . | . | . | 65 | .
COC(=O)[C@@]1(Cc2ccc(F)cc2)[C@H]2c3cc(C(=O)N4CCCC4)n(CCc4ccccn4)c3C[C@H]2CN1C(=O)c1ccccc1 | / | / | / | . | . | /
COc1cc(OC)cc(C(=O)Nc2cccnc2)c1 | . | . | . | . | . | .
